Bioassay records from PubChem BioAssay.
ROMK primary: human ROMK K+ channel modulation, primary screen; P48048; Tet-inducible ROMK, thallium flux fluorescence; actives lie on both sides; B-score at 10 µM; 2% of 130,000 active;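 active = signal ratio slope over the read window, or its plate-corrected B-score, at least 3 SD from the plate mean, either direction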;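 also: B-score of the F/F0 ratio slope over 7 to 12 s after thallium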
ABCG2 block: inhibitors of human ABCG2 transporter, ABCB1 counter-screen; Q9UNQ0; IgMXP3 cells, JC-1 efflux, flow cytometry; inhibition, % at 6.6 µM; 0.1% of 190,000 active;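 active = inhibition above 80%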;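 also: 0% = DMSO and 100% = nicardipine control wells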
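Test system: IgMXP3 (ABCG2) plus far-red-tagged CCRF-Adr (ABCB1) cells. Reagent: JC-1 dye as substrate. Timing: 10 min exposure at 25 °C with rotation, no wash. Measured by: flow cytometric JC-1 green MFI at 530 nm. Read-out: percent efflux inhibition, scaled nicardipine 100% to DMSO 0%. Control set: nicardipine and DMSO wells.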
ABCB1 block: blocks JC-1 efflux by human ABCB1 transporter | P08183 | CCRF-Adr cells, flow cytometry | inhibition, % at 6.6 µM | 0.067% of 190,000 active | AID 1326; in the data active = inhibition above about 40%;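 also: 0% = vehicle and 100% = reference inhibitor; higher value means more JC-1 retained so stronger ABCB1 efflux block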
TRPML3 agonist: agonists of human TRPML3 channel; Q8TDD5; HEK293 TRPML3-YFP, Fluo-8 calcium fluorescence; 100% = the carbachol control signal; activation, % at 3 µM; 0.29% of 220,000 active; AID 1448;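 active = activation above its plate's cutoff, the mean activation of the plate's test wells plus 3 SD, cut at about 12% in these data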;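 also: 0% = DMSO only wells and 100% = carbachol wells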
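Material: TRPML3-YFP stable HEK293 cells | Dosing: One concentration, 3 µM nominal, 0.3% DMSO | Timing: 125 s total fluorescence read per well | Technique: Fluo-8 calcium dye fluorescence, ex 470-495, em 515-575 nm | Measure: Percent activation from peak-to-basal fluorescence ratio, scaled between DMSO and carbachol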
Calb biofilm kill: mixtures killing C. albicans biofilm | C. albicans biofilm persisters + clotrimazole, fluorescence viability; primary screen in compound mixtures of four per well | inhibition, % at 7.6 µM | 0.02% of 120,000 active | AID 1242;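 active = inhibition above 30.3% in the primary screen of four-compound pools, then above 30% when the compound was retested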;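 also: compounds exposed to preformed 24 h biofilms for 48 h; 0% = untreated biofilm control and 100% = clotrimazole plus chlorhexidine kill blank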
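Test system: C. albicans biofilms. Buffer or medium: RPMI/MOPS medium, pH 7.0. Timing: 48 h compound exposure at 37 °C. Technique: Alamar Blue fluorescence. Evaluation: percent inhibition of biofilm viability.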
zfTRPN1 agonist: agonists of zebrafish TRPN1 channel; HEK293 zebrafish TRPN1-YFP, Fluo-8 calcium fluorescence; 100% = response to 87 µM carbachol; activation, % at 3 µM; AID 1424; 0.18% of 220,000 active;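 active = activation above its plate's cutoff, the mean activation of test wells on that plate plus 3 SD, cut at about 19% in these data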;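 also: 0% = DMSO alone and 100% = 87 µM carbachol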
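Assay system: Zebrafish TRPN1-YFP in HEK293 cells | Incubation: Dye loading 1 h at 37 °C, then 30 min room temperature | Measured by: Kinetic Fluo-8 fluorescence, ex 470-495, em 515-575 nm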
ROMK retest: retested hit modulating human ROMK potassium channel. AID 1917. shares compounds with ROMK primary. 54% of 3,000 active. ROMK thallium flux, fluorescence ratio; stronger effect = lower value. normalized thallium flux (F/F0 slope) at 10 µM;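 active = Flux at 10 µM at least 3 SD below or above vehicle control mean in one or both replicates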
An asterisk follows results filed as active. Only a selection was taken, and hits are over-represented in it overall.

For O=C1C2C3C=CC(C3)C2C(=O)N1c1ccc(Cc2ccncc2)cc1 (centres undefined) the results were ABCG2 block 2, ABCB1 block 1, TRPML3 agonist 2 and zfTRPN1 agonist 5.
For Cc1c(NC2(C#N)CCCCC2)c(=O)n(-c2ccccc2)n1C the results were ROMK primary -0.053, ABCG2 block 1, ABCB1 block 0, TRPML3 agonist 1, Calb biofilm kill 18 and zfTRPN1 agonist 1.
For COC(=O)CN1C(c2cccc(Cl)c2)=Nc2ccc(Cl)cc2C1c1ccccc1 (centres undefined) the results were ABCG2 block 21, ABCB1 block 6, TRPML3 agonist 0, Calb biofilm kill 8, zfTRPN1 agonist -1 and ROMK retest 0.055*.
O=c1[nH]c(=O)n(Cc2ccco2)c2c1C(C(F)(F)F)(C(F)(F)F)N=C(CCc1ccccc1)N2 was read as ABCG2 block 9, ABCB1 block 2, TRPML3 agonist -1, zfTRPN1 agonist 0 and ROMK retest 0.063*.
`CCNc1oc(-c2cccc3ccccc23)nc1C#N` gave ABCG2 block 7, ABCB1 block 0, TRPML3 agonist -1 and zfTRPN1 agonist 0.
For N#CC1=C(N)C2=C(N3CCCCC3)CCCC2C1(C#N)C#N (centres undefined) the results were ROMK primary 1.1, ABCG2 block -1, ABCB1 block 0, TRPML3 agonist 0 and zfTRPN1 agonist 0.
Screening Cc1c(/C(O)=C2\C(=O)C(=O)N(CCN(C)C)C2c2ccccc2)cnn1-c1ccccc1 (centres undefined) returned TRPML3 agonist 0, Calb biofilm kill 21, zfTRPN1 agonist 3 and ROMK retest 0.078.
Screening CCCCCCCCOC(=O)c1c(CSC(=N)N)n(C)c2cc(Br)c(OC(C)=O)cc12 returned TRPML3 agonist 0, Calb biofilm kill 15, zfTRPN1 agonist 2 and ROMK retest inconclusive.
For CCc1cc2cc3c(cc2nc1SCC(=O)Nc1cc(C)on1)OCO3 the results were ABCG2 block 1, ABCB1 block 0, TRPML3 agonist 0, zfTRPN1 agonist 0 and ROMK retest 0.073.
CCOc1cc(/C=C(\C#N)c2[nH]nc(N)c2C#N)ccc1O was read as ROMK primary 4.8*, ABCG2 block 7, ABCB1 block 0, TRPML3 agonist 0, zfTRPN1 agonist 0 and ROMK retest 0.088.
For Cc1cc(C)cc(OC(=O)C23CCC(C)(C(=O)O2)C3(C)C)c1 (centres undefined) the results were ROMK primary 0.67, ABCG2 block 11, ABCB1 block 4, TRPML3 agonist 4, Calb biofilm kill 16 and zfTRPN1 agonist 0.
`N#C/C(=C\c1ccc(Cl)cc1)c1nc(-c2ccco2)cs1` gave ROMK primary 0.61, ABCG2 block -12, ABCB1 block -2, TRPML3 agonist 1, Calb biofilm kill 14 and zfTRPN1 agonist 0.
`CCCC(=O)N1CCN(c2ccc(NC(=O)c3cccs3)cc2)CC1` gave ROMK primary 2.7*, ABCG2 block 8, ABCB1 block -1, TRPML3 agonist 0, Calb biofilm kill 10, zfTRPN1 agonist 0 and ROMK retest 0.086.
CC1Cc2ccccc2N1C(=O)CSc1nnc(Cc2ccccc2)n1CCc1ccccc1 (centres undefined) was read as ROMK primary -3.9*, ABCG2 block 6, ABCB1 block 4, TRPML3 agonist 0, zfTRPN1 agonist -2 and ROMK retest 0.062*.
CCCCCCCCCCCCCCCCn1cc[n+](CC(C)=O)c1 was read as ROMK primary -4.9*, ABCG2 block -1, ABCB1 block 0, TRPML3 agonist 0, Calb biofilm kill 14, zfTRPN1 agonist 6 and ROMK retest 0.063*.
Screening Cc1nc(C)c2c(=O)cc(-c3ccccc3)[nH]c2n1 returned ROMK primary 1.2*, ABCG2 block 8, ABCB1 block 1, TRPML3 agonist 1, zfTRPN1 agonist 0 and ROMK retest 0.091.
